From ChEMBL document CHEMBL3870325 (Bioorg Med Chem, 2017)
pIC50: −log10 of the molar value. Values belong to the molecule of their own block, whether it stands above or below them.

What was measured:
cells [1] = format: functional, cell-based; settings: Homo sapiens, A549, 48 h
[2] = target: T1, Epidermal growth factor receptor (Homo sapiens, UniProt P00533)
[3] = target: T2, Receptor tyrosine-protein kinase erbB-2 (Homo sapiens, UniProt P04626); test: Inhibition of HER2 (unknown origin) assessed as remaining ATP level measured after 15 mins by luminescence analysis
Summary of the method: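 Kinase run as a contracted HTRF assay. Compounds in 3-fold dilution in 2.5% DMSO/kinase buffer, mixed with kinase and substrate, preincubated 15 min at RT. ATP added to start, reaction 30 min at RT. Stopped with Streptavidin-XL665 plus europium-cryptate TK antibody (1:100). Excitation 320 nm, 665/615 nm emission ratio. IC50 from inhibition curves, results from 2 assays.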

cells [4] = format: functional, cell-based; settings: Homo sapiens, BT-474, 48 h
Histone deacetylase 1 = Histone deacetylase 1 (Homo sapiens, UniProt Q13547); test: Inhibition of HDAC1 (unknown origin) using acetylated peptide substrate preincubated for 15 mins followed by substrate addition measured after 60 mins by fluorescence analysis
[5] = target: T3, Protein deacetylase HDAC6 (Homo sapiens, UniProt Q9UBN7); test: Inhibition of HDAC6 (unknown origin) using acetylated peptide substrate preincubated for 15 mins followed by substrate addition measured after 60 mins by fluorescence analysis
T3 sequence (Q9UBN7 whole entry): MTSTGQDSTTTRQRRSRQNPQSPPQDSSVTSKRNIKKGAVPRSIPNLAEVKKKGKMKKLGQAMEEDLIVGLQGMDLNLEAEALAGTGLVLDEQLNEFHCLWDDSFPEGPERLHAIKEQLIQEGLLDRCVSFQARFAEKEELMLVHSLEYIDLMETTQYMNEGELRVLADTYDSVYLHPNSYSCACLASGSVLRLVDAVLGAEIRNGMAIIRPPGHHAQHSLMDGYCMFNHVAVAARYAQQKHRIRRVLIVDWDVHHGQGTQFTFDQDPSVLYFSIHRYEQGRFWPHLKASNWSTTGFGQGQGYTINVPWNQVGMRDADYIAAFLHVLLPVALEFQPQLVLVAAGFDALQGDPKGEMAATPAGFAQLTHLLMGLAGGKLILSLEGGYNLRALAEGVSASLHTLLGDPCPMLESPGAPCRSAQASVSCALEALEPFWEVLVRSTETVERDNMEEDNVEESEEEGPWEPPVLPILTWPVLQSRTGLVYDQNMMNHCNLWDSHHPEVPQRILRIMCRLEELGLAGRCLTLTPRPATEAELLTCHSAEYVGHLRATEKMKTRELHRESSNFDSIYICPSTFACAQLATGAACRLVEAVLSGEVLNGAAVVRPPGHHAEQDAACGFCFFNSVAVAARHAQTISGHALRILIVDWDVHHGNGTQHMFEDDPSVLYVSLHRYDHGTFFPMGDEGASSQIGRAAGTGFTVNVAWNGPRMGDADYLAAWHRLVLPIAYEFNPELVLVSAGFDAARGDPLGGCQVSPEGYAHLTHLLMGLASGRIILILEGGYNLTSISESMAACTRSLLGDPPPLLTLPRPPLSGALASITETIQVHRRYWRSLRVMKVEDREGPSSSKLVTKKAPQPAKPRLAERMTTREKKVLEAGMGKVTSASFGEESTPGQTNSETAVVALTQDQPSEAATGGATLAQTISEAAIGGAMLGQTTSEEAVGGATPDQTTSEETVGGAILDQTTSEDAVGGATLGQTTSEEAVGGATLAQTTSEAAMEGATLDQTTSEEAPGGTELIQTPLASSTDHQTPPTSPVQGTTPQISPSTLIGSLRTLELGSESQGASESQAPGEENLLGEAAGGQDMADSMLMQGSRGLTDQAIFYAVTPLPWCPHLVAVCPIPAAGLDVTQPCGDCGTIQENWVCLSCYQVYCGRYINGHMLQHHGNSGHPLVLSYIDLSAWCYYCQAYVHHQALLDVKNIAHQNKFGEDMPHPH

[6] = target: T1, Epidermal growth factor receptor; test: Inhibition of EGFR (unknown origin)
Summary of the method: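 HTRF kinase assay. Compounds were serially diluted 3-fold in 2.5% DMSO/kinase buffer, then mixed with kinase and substrate and preincubated 15 min at RT. The reaction was started with ATP and run 30 min at RT. It was stopped with Streptavidin-XL665 and TK antibody europium cryptate. Read at ex 320 nm, em 665/615 nm ratio. IC50 from inhibition curves; 2 separate assays.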

[7] = target: T2, Receptor tyrosine-protein kinase erbB-2; test: Inhibition of HER2 (unknown origin)
Summary of the method: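 Homogeneous time-resolved fluorescence kinase assay. Compounds were 3-fold serially diluted in 2.5% DMSO/kinase buffer and preincubated with kinase and substrate for 15 min at RT. ATP started the reaction, which ran 30 min at RT and was stopped with Streptavidin-XL665 plus TK antibody europium cryptate. Read at 320 nm excitation, 665/615 nm emission ratio. IC50 from inhibition curves; two separate assays.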

cells [8] = settings: Homo sapiens, SK-BR-3, 48 h
cells [9] = settings: Homo sapiens, NCI-H1975, 48 h
cells [10] = settings: Homo sapiens, A-431, 48 h
[11] = Inhibition of HDAC in human HeLa cell nuclear extract using COLOR DE LYS as substrate by fluorometric analysis; format: cell-free
BT-474 [12] = test: Induction of apoptosis in human BT474 cells assessed as early apoptotic cells at 1 uM measured after 48 hrs by Annexin V-FITC/propidium iodide staining based flow cytometry (reference value: 2.87%); format: functional
BT-474 [13] = test: Induction of apoptosis in human BT474 cells measured after 48 hrs by Annexin V-FITC/propidium iodide staining based flow cytometry; format: functional, cell-based
BT-474 [14] = test: Induction of apoptosis in human BT474 cells assessed as late apoptotic cells at 5 uM measured after 48 hrs by Annexin V-FITC/propidium iodide staining based flow cytometry (reference value: 0.32%); format: functional
BT-474 [15] = test: Induction of apoptosis in human BT474 cells assessed as early apoptotic cells at 5 uM measured after 48 hrs by Annexin V-FITC/propidium iodide staining based flow cytometry (reference value: 2.87%); format: functional
BT-474 [16] = test: Induction of apoptosis in human BT474 cells assessed as early apoptotic cells at 2.5 uM measured after 48 hrs by Annexin V-FITC/propidium iodide staining based flow cytometry (reference value: 2.87%); format: functional
A549 = test: Inhibition of HDAC in human A549 cells assessed as activation of H3 hyperacetylation measured after 24 hrs by Western blot analysis; format: cell-based
Summary of the method: (§1)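 A549 cells treated 24 h across a dose range. Lysate protein (20-40 µg) run on 7.5%-15% SDS-PAGE and blotted to PVDF. Membranes blocked 2 h in TBST with 5% BSA. Primary antibody (p-EGFR Tyr1068, p-EGFR Tyr1173, total EGFR, acetyl-histone H3 Lys27) applied 8-12 h at 4°C. HRP secondary, chemiluminescent detection.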

[17] = target: T2, Receptor tyrosine-protein kinase erbB-2; settings: BT-474, 1 uM
BT-474 [18] = test: Induction of apoptosis in human BT474 cells assessed as necrotic cells at 2.5 uM measured after 48 hrs by Annexin V-FITC/propidium iodide staining based flow cytometry (reference value: 0.06%); format: functional
BT-474 [19] = test: Induction of apoptosis in human BT474 cells assessed as necrotic cells at 5 uM measured after 48 hrs by Annexin V-FITC/propidium iodide staining based flow cytometry (reference value: 0.06%); format: functional
[20] = target: T1, Epidermal growth factor receptor; settings: A549, 0.5 uM
BT-474 [21] = test: Induction of apoptosis in human BT474 cells assessed as necrotic cells at 1 uM measured after 48 hrs by Annexin V-FITC/propidium iodide staining based flow cytometry (reference value: 0.06%); format: functional
BT-474 [22] = test: Induction of apoptosis in human BT474 cells assessed as viable cells at 5 uM measured after 48 hrs by Annexin V-FITC/propidium iodide staining based flow cytometry (reference value: 96.76%); format: functional; settings: BT-474, 48 h, read-out: Activity
[23] = target: T2, Receptor tyrosine-protein kinase erbB-2; settings: BT-474, 25 uM
[24] = target: T1, Epidermal growth factor receptor; settings: A549, 0.5 uM; remark: listed apart in the source
[25] = target: T1, Epidermal growth factor receptor; test: Inhibition of EGFR in human A549 cells assessed as suppression of EGFR phosphorylation at Tyr1068 residue measured after 24 hrs by Western blot analysis; format: cell-based
Summary of the method: as §1

BT-474 [26] = test: Induction of apoptosis in human BT474 cells assessed as viable cells at 2.5 uM measured after 48 hrs by Annexin V-FITC/propidium iodide staining based flow cytometry (reference value: 96.76%); format: functional; settings: BT-474, 48 h, read-out: Activity
BT-474 [27] = test: Induction of apoptosis in human BT474 cells assessed as viable cells at 1 uM measured after 48 hrs by Annexin V-FITC/propidium iodide staining based flow cytometry (reference value: 96.76%); format: functional; settings: BT-474, 48 h, read-out: Activity
BT-474 [28] = test: Induction of apoptosis in human BT474 cells assessed as late apoptotic cells at 2.5 uM measured after 48 hrs by Annexin V-FITC/propidium iodide staining based flow cytometry (reference value: 0.32%); format: functional
[29] = target: T1, Epidermal growth factor receptor; test: Inhibition of EGFR in human A549 cells assessed as suppression of EGFR phosphorylation at Tyr1173 residue measured after 24 hrs by Western blot analysis; format: cell-based
Summary of the method: as §1

BT-474 [30] = test: Induction of apoptosis in human BT474 cells assessed as late apoptotic cells at 1 uM measured after 48 hrs by Annexin V-FITC/propidium iodide staining based flow cytometry (reference value: 0.32%); format: functional

T2 sequence (P04626 whole entry): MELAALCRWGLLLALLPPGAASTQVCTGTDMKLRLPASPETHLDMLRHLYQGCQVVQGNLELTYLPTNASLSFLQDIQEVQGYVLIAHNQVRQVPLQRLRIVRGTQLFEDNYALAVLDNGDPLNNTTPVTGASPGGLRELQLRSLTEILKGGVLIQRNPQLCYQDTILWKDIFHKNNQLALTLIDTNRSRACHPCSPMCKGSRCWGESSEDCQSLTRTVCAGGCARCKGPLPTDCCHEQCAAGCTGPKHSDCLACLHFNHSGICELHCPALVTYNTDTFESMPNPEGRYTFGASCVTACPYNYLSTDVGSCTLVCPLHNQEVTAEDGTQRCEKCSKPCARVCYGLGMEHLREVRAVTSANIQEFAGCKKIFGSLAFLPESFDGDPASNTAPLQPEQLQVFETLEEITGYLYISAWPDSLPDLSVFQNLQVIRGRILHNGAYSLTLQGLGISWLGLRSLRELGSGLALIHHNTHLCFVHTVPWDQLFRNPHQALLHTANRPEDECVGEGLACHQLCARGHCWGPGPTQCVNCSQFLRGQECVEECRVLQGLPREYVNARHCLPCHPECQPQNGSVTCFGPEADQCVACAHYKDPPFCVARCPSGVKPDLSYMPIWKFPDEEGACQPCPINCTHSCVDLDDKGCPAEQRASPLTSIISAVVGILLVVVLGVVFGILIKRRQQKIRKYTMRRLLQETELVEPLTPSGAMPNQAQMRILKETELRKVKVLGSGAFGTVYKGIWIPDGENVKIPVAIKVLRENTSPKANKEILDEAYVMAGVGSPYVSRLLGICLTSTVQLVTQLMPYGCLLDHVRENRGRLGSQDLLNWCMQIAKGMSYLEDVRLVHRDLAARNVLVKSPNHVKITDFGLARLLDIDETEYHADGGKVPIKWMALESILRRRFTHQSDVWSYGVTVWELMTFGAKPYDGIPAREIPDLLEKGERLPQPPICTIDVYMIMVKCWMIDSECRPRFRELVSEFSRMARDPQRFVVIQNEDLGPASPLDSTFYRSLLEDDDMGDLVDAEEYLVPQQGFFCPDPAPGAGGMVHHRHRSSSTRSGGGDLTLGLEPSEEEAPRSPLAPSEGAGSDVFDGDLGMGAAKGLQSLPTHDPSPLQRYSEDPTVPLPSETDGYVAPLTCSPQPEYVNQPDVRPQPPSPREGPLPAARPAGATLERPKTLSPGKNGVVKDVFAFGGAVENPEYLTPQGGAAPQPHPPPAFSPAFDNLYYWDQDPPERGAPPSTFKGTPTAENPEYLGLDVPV
T1 sequence (P00533 whole entry): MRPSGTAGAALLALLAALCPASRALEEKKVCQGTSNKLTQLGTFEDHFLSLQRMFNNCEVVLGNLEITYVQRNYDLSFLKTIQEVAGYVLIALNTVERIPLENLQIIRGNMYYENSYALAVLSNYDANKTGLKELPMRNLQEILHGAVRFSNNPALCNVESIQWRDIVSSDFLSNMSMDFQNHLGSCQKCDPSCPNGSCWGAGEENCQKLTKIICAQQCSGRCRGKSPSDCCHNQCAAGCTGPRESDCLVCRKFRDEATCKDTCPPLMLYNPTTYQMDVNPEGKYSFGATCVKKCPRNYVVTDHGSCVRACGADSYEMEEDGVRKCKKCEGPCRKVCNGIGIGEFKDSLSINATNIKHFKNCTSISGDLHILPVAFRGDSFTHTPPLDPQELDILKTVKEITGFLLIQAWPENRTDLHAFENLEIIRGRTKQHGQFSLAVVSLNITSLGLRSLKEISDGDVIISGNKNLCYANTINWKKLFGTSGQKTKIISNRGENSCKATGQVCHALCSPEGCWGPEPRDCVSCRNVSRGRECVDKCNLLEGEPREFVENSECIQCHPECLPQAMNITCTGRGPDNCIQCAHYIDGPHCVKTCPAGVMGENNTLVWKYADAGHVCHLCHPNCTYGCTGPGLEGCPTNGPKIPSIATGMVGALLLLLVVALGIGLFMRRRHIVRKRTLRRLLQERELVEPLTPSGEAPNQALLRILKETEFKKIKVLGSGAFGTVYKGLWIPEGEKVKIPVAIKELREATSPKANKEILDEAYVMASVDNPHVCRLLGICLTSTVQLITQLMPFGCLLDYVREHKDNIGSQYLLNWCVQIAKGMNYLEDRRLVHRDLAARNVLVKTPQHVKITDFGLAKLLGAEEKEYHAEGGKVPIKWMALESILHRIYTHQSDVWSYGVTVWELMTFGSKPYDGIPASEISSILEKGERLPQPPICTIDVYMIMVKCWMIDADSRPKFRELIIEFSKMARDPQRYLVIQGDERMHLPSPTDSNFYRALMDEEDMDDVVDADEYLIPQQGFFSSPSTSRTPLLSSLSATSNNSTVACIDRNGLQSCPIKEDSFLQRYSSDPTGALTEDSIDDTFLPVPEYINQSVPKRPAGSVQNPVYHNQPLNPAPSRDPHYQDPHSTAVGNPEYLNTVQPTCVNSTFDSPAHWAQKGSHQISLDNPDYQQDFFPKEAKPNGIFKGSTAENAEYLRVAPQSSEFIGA
Sequence of Histone deacetylase 1 (Q13547 whole entry): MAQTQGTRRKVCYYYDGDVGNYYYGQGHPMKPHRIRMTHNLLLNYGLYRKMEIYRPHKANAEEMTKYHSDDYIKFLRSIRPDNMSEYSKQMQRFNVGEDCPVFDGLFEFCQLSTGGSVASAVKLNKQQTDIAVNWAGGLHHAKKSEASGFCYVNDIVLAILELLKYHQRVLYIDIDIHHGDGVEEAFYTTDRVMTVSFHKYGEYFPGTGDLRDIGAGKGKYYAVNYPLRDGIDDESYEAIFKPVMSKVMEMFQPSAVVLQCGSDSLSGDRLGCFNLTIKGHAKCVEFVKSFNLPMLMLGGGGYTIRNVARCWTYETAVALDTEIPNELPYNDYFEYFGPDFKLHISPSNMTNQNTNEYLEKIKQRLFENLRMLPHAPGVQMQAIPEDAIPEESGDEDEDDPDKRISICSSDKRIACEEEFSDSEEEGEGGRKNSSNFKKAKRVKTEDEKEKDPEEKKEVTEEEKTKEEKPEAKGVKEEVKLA

SMILES: C[C@@H]1COC(Nc2ccc3ncnc(Nc4ccc(OCc5nccs5)c(Cl)c4)c3c2)=N1 [VARLITINIB]
pIC50 [6]: 8.15 | pIC50 [7]: 8.70

SMILES: C#Cc1cccc(Nc2ncnc3cc(OC)c(OCCCCCCC(=O)NO)cc23)c1 [CUDC-101]
pIC50 [11]: 8.38

SMILES: Cc1ccc(Oc2ccc(Nc3ncnc4ccc(-c5cn(CCCCCCC(=O)NO)nn5)cc34)cc2C)cn1
pIC50 (cells [1]): 4.78 | pIC50 [2]: 8.00 | pIC50 [3]: < 6.00 | pIC50 (cells [4]): 5.36 | pIC50 (Histone deacetylase 1): 8.28 | pIC50 [5]: 7.86

SMILES: O=C(CCCCCn1cc(-c2ccc3ncnc(Nc4ccc(OCc5cccc(F)c5)c(Cl)c4)c3c2)nn1)NO
pIC50 (cells [1]): < 4.30 | pIC50 [2]: 8.72 | pIC50 [3]: 6.71 | pIC50 (cells [4]): 5.66 | pIC50 (Histone deacetylase 1): 7.41 | pIC50 [5]: 7.03

The remaining molecules from weak to strong by pIC50 (cells [1]), led by results:

pIC50 (cells [1]): 5.06 | pIC50 [2]: 8.44 | pIC50 [3]: 6.15 | pIC50 (cells [4]): 5.54 | pIC50 (Histone deacetylase 1): 8.25 | pIC50 [5]: 7.87
SMILES: O=C(CCCCCCn1cc(-c2ccc3ncnc(Nc4ccc(OCc5nccs5)c(Cl)c4)c3c2)nn1)NO

pIC50 (cells [1]): 5.07 | pIC50 [2]: 8.19 | pIC50 [3]: < 6.00 | pIC50 (cells [4]): 4.83 | pIC50 (Histone deacetylase 1): 8.16 | pIC50 [5]: 7.89
SMILES: Cc1ccc(Oc2ccc(Nc3ncnc4ccc(-c5cn(CCCCCC(=O)NO)nn5)cc34)cc2C)cn1

pIC50 (cells [8]): 6.16 | pIC50 (cells [1]): 6.20 | pIC50 [2]: 9.92 | pIC50 [3]: 6.76 | pIC50 (cells [9]): 5.09 | inhibition [17]: 100% | inhibition [20]: 100% | pIC50 (cells [4]): 5.41 | inhibition [23]: 100% | inhibition [24]: 100% | pIC50 (cells [10]): 6.31 | inhibition [25]: Dose-dependent effect | pIC50 (Histone deacetylase 1): 9.14 | pIC50 [5]: 8.49 | inhibition [29]: Dose-dependent effect
SMILES: O=C(CCCCCCn1cc(-c2ccc3ncnc(Nc4cccc(Cl)c4F)c3c2)nn1)NO
Activity (BT-474 [12]): 8.27% | Activity (BT-474 [13]): Dose-dependent effect | Activity (BT-474 [14]): 41.84% | Activity (BT-474 [15]): 22.02% | Activity (BT-474 [16]): 14.83% | inhibition (A549): Dose-dependent effect | Activity (BT-474 [18]): 0.89% | Activity (BT-474 [19]): 1.36% | Activity (BT-474 [21]): 0.34% | viability at 5 µM (BT-474 [22]): 34.8% | viability at 2.5 µM (BT-474 [26]): 64.5% | viability at 1 µM (BT-474 [27]): 86.3% | Activity (BT-474 [28]): 19.73% | Activity (BT-474 [30]): 5.1%

pIC50 (cells [8]): 5.90 | pIC50 (cells [1]): 6.29 | pIC50 [2]: 9.16 | pIC50 [3]: 6.75 | pIC50 (cells [9]): 5.06 | pIC50 (cells [4]): 5.44 | pIC50 (cells [10]): 5.71 | pIC50 (Histone deacetylase 1): 8.59 | pIC50 [5]: 8.08
SMILES: O=C(CCCCCCn1cc(-c2ccc3ncnc(Nc4ccc(F)c(Cl)c4)c3c2)nn1)NO
